{
  "source": "ChEMBL document CHEMBL3994667",
  "about": "“Small Molecule Lysyl Oxidase-like 2 (LOXL2) Inhibitors: The Identification of an Inhibitor Selective for LOXL2 over LOX” (ACS Med Chem Lett, 2017)",
  "key": {"Protein-lysine 6-oxidase": {"biological_target": "T1, Protein-lysine 6-oxidase (Homo sapiens, UniProt P28300)", "T1 sequence (P28300 whole entry)": "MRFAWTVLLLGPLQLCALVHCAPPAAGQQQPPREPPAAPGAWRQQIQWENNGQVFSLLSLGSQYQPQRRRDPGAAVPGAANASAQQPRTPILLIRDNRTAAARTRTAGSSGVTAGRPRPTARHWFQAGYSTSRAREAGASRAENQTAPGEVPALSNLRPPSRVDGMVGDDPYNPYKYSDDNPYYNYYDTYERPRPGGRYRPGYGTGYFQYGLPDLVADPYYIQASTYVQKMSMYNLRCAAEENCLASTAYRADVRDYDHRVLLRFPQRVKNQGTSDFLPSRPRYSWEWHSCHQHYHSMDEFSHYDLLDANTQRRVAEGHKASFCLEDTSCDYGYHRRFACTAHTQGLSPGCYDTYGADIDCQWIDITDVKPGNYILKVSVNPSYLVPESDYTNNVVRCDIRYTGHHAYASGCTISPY", "assay": "Inhibition of full length recombinant human LOX expressed in HEK cells assessed as reduction in H2O2 production using DAP as substrate preincubated for 2 hrs followed by substrate addition measured every 2 minutes for 50 minutes in presence of BSA by Amplex red dye based fluorescence assay; call rule not given here", "summary_of_the_method": "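Enzyme source: serum-free conditioned media from HEK cells stably expressing human LOX, with BSA added to give measurable activity. Activity is measured as H2O2 from oxidative deamination of 1,5-diaminopentane (DAP), read by Amplex Red. IC50 is given as geometric mean x/÷ geometric standard deviation, with N-values reported.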"}, "Lysyl oxidase homolog 2": {"biological_target": "T2, Lysyl oxidase homolog 2 (Homo sapiens, UniProt Q9Y4K0)", "T2 sequence (Q9Y4K0 whole entry)": "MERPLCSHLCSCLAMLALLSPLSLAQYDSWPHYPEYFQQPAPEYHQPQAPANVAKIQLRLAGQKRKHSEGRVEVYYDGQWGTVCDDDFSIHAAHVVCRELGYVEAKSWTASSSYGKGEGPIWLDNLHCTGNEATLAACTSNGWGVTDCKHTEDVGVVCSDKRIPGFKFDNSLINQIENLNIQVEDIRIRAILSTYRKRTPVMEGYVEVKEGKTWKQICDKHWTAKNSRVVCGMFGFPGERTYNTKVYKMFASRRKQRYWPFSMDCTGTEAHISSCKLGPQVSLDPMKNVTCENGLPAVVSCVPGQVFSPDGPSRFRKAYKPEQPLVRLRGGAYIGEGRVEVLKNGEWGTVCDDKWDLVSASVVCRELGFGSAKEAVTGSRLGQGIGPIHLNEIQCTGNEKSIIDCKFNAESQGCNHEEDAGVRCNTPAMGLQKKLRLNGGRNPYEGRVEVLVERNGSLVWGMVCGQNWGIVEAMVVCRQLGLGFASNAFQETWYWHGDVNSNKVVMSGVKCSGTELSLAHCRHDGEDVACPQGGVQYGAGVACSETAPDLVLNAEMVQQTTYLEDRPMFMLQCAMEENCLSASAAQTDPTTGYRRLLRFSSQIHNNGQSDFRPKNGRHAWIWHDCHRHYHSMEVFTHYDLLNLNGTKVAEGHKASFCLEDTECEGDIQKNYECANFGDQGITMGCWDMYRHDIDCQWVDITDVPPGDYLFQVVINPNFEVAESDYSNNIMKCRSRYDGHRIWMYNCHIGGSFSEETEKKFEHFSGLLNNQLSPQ", "assay": "Inhibition of full length recombinant human LOXL2 expressed in CHO cells assessed as reduction in H2O2 production using DAP as substrate preincubated for 2 hrs followed by substrate addition measured every 2 minutes for 50 minutes in presence of BSA by Amplex red dye based fluorescence assay", "summary_of_the_method": "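Serum-free concentrated conditioned medium from CHO cells stably expressing human LOXL2, supplemented with BSA. Compounds preincubated for 2 h (the screening preincubation time). Substrate was 1,5-diaminopentane, and the H2O2 formed was detected with Amplex Red. IC50 given as geometric mean x/÷ geometric SD over N determinations.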"}, "Lysyl oxidase homolog 3": {"biological_target": "T3, Lysyl oxidase homolog 3 (Homo sapiens, UniProt P58215)", "T3 sequence (P58215 whole entry)": "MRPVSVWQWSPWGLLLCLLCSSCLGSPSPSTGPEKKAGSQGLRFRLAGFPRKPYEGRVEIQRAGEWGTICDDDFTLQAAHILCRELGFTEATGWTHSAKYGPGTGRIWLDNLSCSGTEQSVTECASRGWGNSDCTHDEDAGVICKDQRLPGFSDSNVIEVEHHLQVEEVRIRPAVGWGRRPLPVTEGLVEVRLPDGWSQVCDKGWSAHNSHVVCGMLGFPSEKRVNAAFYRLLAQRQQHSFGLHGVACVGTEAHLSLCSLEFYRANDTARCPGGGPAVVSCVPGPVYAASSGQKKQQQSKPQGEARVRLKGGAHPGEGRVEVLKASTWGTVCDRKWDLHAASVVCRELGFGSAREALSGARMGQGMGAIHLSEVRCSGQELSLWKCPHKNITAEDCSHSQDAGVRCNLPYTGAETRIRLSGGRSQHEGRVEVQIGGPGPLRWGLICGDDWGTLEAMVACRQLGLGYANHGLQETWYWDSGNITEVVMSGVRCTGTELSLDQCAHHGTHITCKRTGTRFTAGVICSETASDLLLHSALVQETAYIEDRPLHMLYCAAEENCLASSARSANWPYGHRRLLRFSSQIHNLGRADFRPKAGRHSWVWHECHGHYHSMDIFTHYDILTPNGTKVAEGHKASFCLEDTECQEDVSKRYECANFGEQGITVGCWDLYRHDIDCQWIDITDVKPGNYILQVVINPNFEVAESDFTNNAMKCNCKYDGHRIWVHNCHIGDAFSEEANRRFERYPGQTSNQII", "assay": "Inhibition of recombinant human C-terminal His10-tagged LOXL3 (1 to 753 residues) assessed as reduction in H2O2 production using DAP as substrate preincubated for 2 hrs followed by substrate addition measured every 2 minutes for 50 minutes by Amplex red dye based fluorescence assay"}, "[1]": {"biological_target": "T4, Amine oxidase [flavin-containing] A (Homo sapiens, UniProt P21397)", "T4 sequence (P21397 whole entry)": "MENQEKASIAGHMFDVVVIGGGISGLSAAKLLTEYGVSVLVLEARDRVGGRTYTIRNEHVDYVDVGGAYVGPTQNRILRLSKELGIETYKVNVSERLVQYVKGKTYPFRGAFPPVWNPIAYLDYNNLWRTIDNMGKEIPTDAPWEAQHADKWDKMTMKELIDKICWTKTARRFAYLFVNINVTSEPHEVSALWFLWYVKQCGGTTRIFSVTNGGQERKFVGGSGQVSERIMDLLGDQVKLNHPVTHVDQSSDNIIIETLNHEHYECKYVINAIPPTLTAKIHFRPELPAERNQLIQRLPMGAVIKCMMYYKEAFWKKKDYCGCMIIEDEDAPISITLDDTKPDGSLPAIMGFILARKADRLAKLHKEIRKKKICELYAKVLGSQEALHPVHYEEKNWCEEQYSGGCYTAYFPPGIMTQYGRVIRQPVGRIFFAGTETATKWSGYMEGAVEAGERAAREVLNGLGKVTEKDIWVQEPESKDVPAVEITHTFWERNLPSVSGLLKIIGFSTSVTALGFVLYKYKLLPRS", "assay": "Inhibition of recombinant human MAO-A at 30 uM using tyramine as substrate preincubated for 2 hrs followed by substrate addition measured every 30 secs for 10 minutes by Amplex red dye based fluorescence assay"}},
  "data": [
    {"smiles": "NCc1ccnc(Cl)c1", "values": [
      {"measurement": "IC50", "setting": "Protein-lysine 6-oxidase", "value": 5910, "unit": "nM"},
      {"measurement": "IC50", "setting": "Lysyl oxidase homolog 2", "value": 190, "unit": "nM"},
      {"measurement": "IC50", "setting": "Lysyl oxidase homolog 3", "value": 214, "unit": "nM"},
      {"measurement": "inhibition (INH)", "setting": "[1]", "value": "Not Active"}
    ]}
  ]
}
